{
  "source": "ChEMBL document CHEMBL4130442",
  "about": "“Design, synthesis and structure-activity relationship studies of a focused library of pyrimidine moiety with anti-proliferative and anti-metastasis activities in triple negative breast cancer” (Eur J Med Chem, 2017)",
  "key": {"MDA-MB-231 [1]": {"test_system": "MDA-MB-231", "experiment": "Antiproliferative activity against human MDA-MB-231 cells incubated for 24 hrs by MTT assay", "assay_type": "functional, cell-based", "settings": "MDA-MB-231, 24 h", "method_in_brief": "(§1)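 MDA-MB-231 cells grown in DMEM with 10% FBS under 5% CO2 were seeded at 5×10^4 cells/ml. After 24 h, a concentration series was added for 24, 48 or 72 h and viability was read by MTT. IC50 is mean ± SD of triplicates.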"}, "MDA-MB-231 [2]": {"test_system": "MDA-MB-231", "experiment": "Antiproliferative activity against human MDA-MB-231 cells incubated for 48 hrs by MTT assay", "assay_type": "functional, cell-based", "settings": "MDA-MB-231, 48 h", "method_in_brief": "as §1"}, "MDA-MB-231 [3]": {"test_system": "MDA-MB-231", "experiment": "Induction of autophagy in human MDA-MB-231 cells co-transfected with GFP-mRFP-LC3 assessed as increase in LC3 puncta aggregation at 2.5 uM by fluorescence micrsocpy", "assay_type": "functional, cell-based", "method_in_brief": "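Cells were transfected with a GFP/mRFP-LC3 plasmid and incubated with 2.5 μM compound. GFP-LC3 puncta were then observed by fluorescence microscopy.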"}, "MDA-MB-231 [4]": {"test_system": "MDA-MB-231", "experiment": "Induction of autophagy in human MDA-MB-231 cells assessed as change in p62 protein level at 10 uM incubated for 24 hrs by Western blot method relative to untreated control", "assay_type": "functional", "method_in_brief": "(§2)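 MDA-MB-231 cells were exposed for 24 h. Adherent and floating cells were pooled and lysed for 1 h at 4 °C in 50 mM Hepes pH 7.4 with 1% Triton X-100, orthovanadate, NaF, EDTA, PMSF, aprotinin and leupeptin. After 12,000 rpm clearing, equal protein was run on 10-15% SDS-PAGE and blotted to PVDF. Detection used HRP-ECL, with β-actin as loading control and densitometric quantification.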"}, "MDA-MB-231 [5]": {"test_system": "MDA-MB-231", "experiment": "Induction of autophagy in human MDA-MB-231 cells assessed as change in Beclin-1 protein level at 10 uM incubated for 24 hrs by Western blot method relative to untreated control", "assay_type": "functional", "method_in_brief": "as §2"}, "MDA-MB-231 [6]": {"test_system": "MDA-MB-231", "experiment": "Induction of autophagy in human MDA-MB-231 cells assessed as change in LC3-2 protein level at 2.5 uM incubated for 24 hrs by Western blot method relative to untreated control", "assay_type": "functional", "method_in_brief": "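MDA-MB-231 cells (ATCC; DMEM, 10% FBS, 5% CO2) were treated 24 h over a concentration series. Adherent and floating cells were pooled and lysed 1 h at 4 °C (50 mM Hepes pH 7.4, 1% Triton X-100, phosphatase/protease inhibitors). Equal protein was run on 10-15% SDS-PAGE, transferred to PVDF, probed for Beclin-1, p62 and LC3 with HRP/ECL detection, and normalised to β-actin.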"}, "MDA-MB-231 [7]": {"test_system": "MDA-MB-231", "experiment": "Induction of apoptosis in human MDA-MB-231 cells assessed as change in cleaved caspase-3 protein level at 5 uM incubated for 24 hrs by Western blot method relative to untreated control", "assay_type": "functional", "method_in_brief": "as §2"}, "[8]": {"molecular_target": "T1, Platelet-derived growth factor receptor beta (Homo sapiens, UniProt P09619)", "T1 sequence (P09619 whole entry)": "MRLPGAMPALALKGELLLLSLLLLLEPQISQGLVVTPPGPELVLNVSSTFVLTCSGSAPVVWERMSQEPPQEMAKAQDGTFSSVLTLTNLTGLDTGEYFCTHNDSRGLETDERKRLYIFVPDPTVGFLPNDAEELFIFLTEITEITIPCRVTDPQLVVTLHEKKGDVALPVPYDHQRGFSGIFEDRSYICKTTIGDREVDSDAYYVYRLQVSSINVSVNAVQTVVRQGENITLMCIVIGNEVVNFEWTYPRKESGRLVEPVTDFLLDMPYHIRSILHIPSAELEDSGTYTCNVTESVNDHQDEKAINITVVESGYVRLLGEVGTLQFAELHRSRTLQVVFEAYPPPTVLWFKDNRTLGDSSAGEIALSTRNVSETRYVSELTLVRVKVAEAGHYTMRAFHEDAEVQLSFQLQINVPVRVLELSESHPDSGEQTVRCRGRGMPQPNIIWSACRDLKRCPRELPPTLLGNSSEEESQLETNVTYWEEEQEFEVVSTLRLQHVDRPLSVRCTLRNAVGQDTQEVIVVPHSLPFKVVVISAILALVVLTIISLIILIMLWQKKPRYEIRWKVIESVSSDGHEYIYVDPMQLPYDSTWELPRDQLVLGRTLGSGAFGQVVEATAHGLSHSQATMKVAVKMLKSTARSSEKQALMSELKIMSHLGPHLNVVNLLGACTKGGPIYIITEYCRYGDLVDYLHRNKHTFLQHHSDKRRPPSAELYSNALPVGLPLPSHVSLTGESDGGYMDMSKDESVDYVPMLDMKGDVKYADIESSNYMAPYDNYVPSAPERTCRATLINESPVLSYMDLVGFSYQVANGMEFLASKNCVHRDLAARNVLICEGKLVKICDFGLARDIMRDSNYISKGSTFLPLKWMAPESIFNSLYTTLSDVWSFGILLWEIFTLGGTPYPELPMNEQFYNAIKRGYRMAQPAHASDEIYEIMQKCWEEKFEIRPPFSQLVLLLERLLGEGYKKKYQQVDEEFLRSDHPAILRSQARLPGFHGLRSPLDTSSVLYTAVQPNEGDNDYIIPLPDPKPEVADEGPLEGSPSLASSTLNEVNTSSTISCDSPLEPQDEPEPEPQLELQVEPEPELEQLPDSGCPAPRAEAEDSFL", "experiment": "Inhibition of PDGFRbeta in human MDA-MB-231 cells assessed as PDGFRbeta Tyr740 phosphorylation level at 2.5 uM incubated for 24 hrs by Western blot relative to untreated control", "assay_type": "cell-based", "method_in_brief": "(§3)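 Cells were treated 24 h at several concentrations. Pooled adherent and floating cells were lysed in Hepes 50 mM pH 7.4 / 1% Triton X-100 buffer with vanadate, NaF, EDTA, PMSF, aprotinin and leupeptin. Equal protein was run on 10-15% SDS-PAGE and blotted to PVDF. PDGFR-β-AKT-ULK1 pathway phospho-proteins were probed and detected by ECL, with β-actin as loading control.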"}, "[9]": {"molecular_target": "T1, Platelet-derived growth factor receptor beta", "experiment": "Inhibition of PDGFRbeta in human MDA-MB-231 cells assessed as mTOR Ser2448 phosphorylation level at 5 uM incubated for 24 hrs by Western blot relative to untreated control", "assay_type": "cell-based", "method_in_brief": "as §3"}, "[10]": {"molecular_target": "T1, Platelet-derived growth factor receptor beta", "experiment": "Inhibition of PDGFRbeta in human MDA-MB-231 cells assessed as ULK Ser317 phosphorylation level at 10 uM incubated for 24 hrs by Western blot relative to untreated control", "assay_type": "cell-based", "method_in_brief": "as §3"}, "[11]": {"molecular_target": "T1, Platelet-derived growth factor receptor beta", "experiment": "Inhibition of PDGFRbeta in human MDA-MB-231 cells assessed as ULK Ser555 phosphorylation level at 2.5 uM incubated for 24 hrs by Western blot relative to untreated control", "assay_type": "cell-based", "method_in_brief": "as §3"}, "MDA-MB-231 [12]": {"test_system": "MDA-MB-231", "experiment": "Effect on total Akt protein level in human MDA-MB-231 cells at 2.5 uM incubated for 24 hrs by Western blot relative to untreated control", "assay_type": "ADME, cell-based", "settings": "mda-mb-231, 24 h", "method_in_brief": "as §2"}, "MDA-MB-231 [13]": {"test_system": "MDA-MB-231", "experiment": "Effect on total mTOR protein level in human MDA-MB-231 cells at 2.5 uM incubated for 24 hrs by Western blot relative to untreated control", "assay_type": "ADME, cell-based", "settings": "mda-mb-231, 24 h", "method_in_brief": "as §2"}, "MDA-MB-231 [14]": {"test_system": "MDA-MB-231", "experiment": "Effect on total PDGFRbeta protein level in human MDA-MB-231 cells at 2.5 uM incubated for 24 hrs in presence of control siRNA by Western blot relative to untreated control", "assay_type": "ADME, cell-based", "settings": "mda-mb-231, 24 h", "method_in_brief": "as §2"}, "MDA-MB-231 [15]": {"test_system": "MDA-MB-231", "experiment": "Effect on total Akt protein level in human MDA-MB-231 cells at 2.5 uM incubated for 24 hrs in absence of PDGFRbeta siRNA by Western blot relative to untreated control", "assay_type": "ADME, cell-based", "settings": "mda-mb-231, 24 h", "method_in_brief": "as §2"}, "[16]": {"molecular_target": "T1, Platelet-derived growth factor receptor beta", "experiment": "Inhibition of PDGFRbeta in human MDA-MB-231 cells assessed as ULK Ser555 phosphorylation level at 2.5 uM incubated for 24 hrs in presence of control siRNA by Western blot relative to untreated control", "assay_type": "cell-based", "method_in_brief": "(§4)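 Cells were transfected with control or PDGFR-β siRNA, then treated with 2.5 μM compound for 24 h. PDGFR-β-AKT-ULK1 pathway phospho-proteins were assessed by western blot: lysis in Hepes pH 7.4 / Triton buffer, 10-15% SDS-PAGE, PVDF, ECL detection, β-actin as loading control.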"}, "[17]": {"molecular_target": "T1, Platelet-derived growth factor receptor beta", "experiment": "Inhibition of PDGFRbeta in human MDA-MB-231 cells assessed as ULK Ser555 phosphorylation level at 2.5 uM incubated for 24 hrs in absence of PDGFRbeta siRNA by Western blot relative to untreated control", "assay_type": "cell-based", "method_in_brief": "as §4"}, "MDA-MB-231 [18]": {"test_system": "MDA-MB-231", "experiment": "Effect on total MEK1/2 protein level in human MDA-MB-231 cells at 2.5 uM incubated for 24 hrs in presence of PDGFRbeta siRNA by Western blot relative to untreated control", "assay_type": "cell-based", "settings": "mda-mb-231, 24 h"}, "[19]": {"molecular_target": "Dual specificity mitogen-activated protein kinase kinase; MEK1/2 (Homo sapiens) (UniProt P36507+Q02750)", "sequence (P36507 whole entry, looked up)": "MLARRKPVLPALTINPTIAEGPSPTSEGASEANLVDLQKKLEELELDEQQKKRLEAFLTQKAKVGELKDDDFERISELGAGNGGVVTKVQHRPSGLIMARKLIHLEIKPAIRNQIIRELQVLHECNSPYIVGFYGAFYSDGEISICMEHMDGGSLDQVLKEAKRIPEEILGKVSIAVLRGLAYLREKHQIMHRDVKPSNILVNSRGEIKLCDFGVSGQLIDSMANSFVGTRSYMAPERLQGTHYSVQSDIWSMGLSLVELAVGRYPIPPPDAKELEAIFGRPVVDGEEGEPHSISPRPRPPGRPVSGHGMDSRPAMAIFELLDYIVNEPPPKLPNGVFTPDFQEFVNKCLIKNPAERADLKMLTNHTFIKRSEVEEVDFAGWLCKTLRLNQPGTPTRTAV", "sequence (Q02750 whole entry, looked up)": "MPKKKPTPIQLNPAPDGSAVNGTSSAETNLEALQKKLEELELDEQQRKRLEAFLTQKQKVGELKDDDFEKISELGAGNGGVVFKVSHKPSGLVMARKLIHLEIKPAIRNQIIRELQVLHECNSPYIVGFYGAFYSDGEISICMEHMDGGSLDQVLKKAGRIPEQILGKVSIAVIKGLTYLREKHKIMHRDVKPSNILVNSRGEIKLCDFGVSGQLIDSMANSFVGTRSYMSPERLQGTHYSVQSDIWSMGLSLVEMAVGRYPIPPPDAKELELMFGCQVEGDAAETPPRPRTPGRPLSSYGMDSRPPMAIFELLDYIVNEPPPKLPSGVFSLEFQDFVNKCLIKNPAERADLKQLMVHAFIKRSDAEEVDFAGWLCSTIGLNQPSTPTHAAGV", "experiment": "Inhibition of MEK1/2 in human MDA-MB-231 cells assessed as MEK1/2 Ser217/221 phosphorylation level at 5 uM incubated for 24 hrs in presence of PDGFRbeta siRNA by Western blot relative to untreated control", "assay_type": "cell-based"}},
  "note": "The source made the active and inactive calls. The calls are words filed in the database; no cut-off is given here.",
  "data": [
    {"smiles": "COc1cccc(Nc2cc(N3CCN(C(=O)Nc4ccc(C(F)(F)F)cc4)CC3)ncn2)c1", "values": [
      {"measurement": "IC50", "setting": "MDA-MB-231 [1]", "value": "730 to 750", "unit": "nM"},
      {"measurement": "IC50", "setting": "MDA-MB-231 [2]", "value": 680, "unit": "nM"},
      {"measurement": "Activity", "setting": "MDA-MB-231 [3]", "value": "Active"},
      {"measurement": "fold change (FC)", "setting": "MDA-MB-231 [4]", "value": 0.55},
      {"measurement": "fold change (FC)", "setting": "MDA-MB-231 [5]", "value": 3.2},
      {"measurement": "fold change (FC)", "setting": "MDA-MB-231 [6]", "value": 2.5},
      {"measurement": "fold change (FC)", "setting": "MDA-MB-231 [7]", "value": 0.88},
      {"measurement": "fold change (FC)", "setting": "[8]", "value": 1.2},
      {"measurement": "fold change (FC)", "setting": "[9]", "value": 0.23},
      {"measurement": "fold change (FC)", "setting": "[10]", "value": 3.2},
      {"measurement": "fold change (FC)", "setting": "[11]", "value": 4.5},
      {"measurement": "fold change (FC)", "setting": "MDA-MB-231 [12]", "value": 0.89},
      {"measurement": "fold change (FC)", "setting": "MDA-MB-231 [13]", "value": 0.37},
      {"measurement": "fold change (FC)", "setting": "MDA-MB-231 [14]", "value": 0.05},
      {"measurement": "fold change (FC)", "setting": "MDA-MB-231 [15]", "value": 0.62},
      {"measurement": "fold change (FC)", "setting": "[16]", "value": 3.21},
      {"measurement": "fold change (FC)", "setting": "[17]", "value": 3.67},
      {"measurement": "fold change (FC)", "setting": "MDA-MB-231 [18]", "value": 1.05},
      {"measurement": "fold change (FC)", "setting": "[19]", "value": 1.05}
    ]}
  ]
}
